Reference: PubChem BioAssay AID1899 (The Scripps Research Institute Molecular Screening Center, 2009)
In all, about 300,000 compounds went through this assay and about 1,000 (0.33%) were called active.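 How the source made its calls: active means inhibition above the mean of all tested compounds plus 3 SD, set per screening campaign (cut at about 45% in these data); inactive means the rest.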 Shown is part of a subset that was picked to be rich in actives.

tested on: HCV core protein (residues 1-106) dimerization; assay: inhibitors of HCV core protein dimerization, primary screen, biochemical, TR-FRET, high-throughput (AID 1899); conditions: TR-FRET GST/Flag-core106 dimerization, 1536-well; at 5 µM; active compounds read high
Summary of the method: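 Assay system: tagged HCV core106 pair (GST and Flag); medium: KF-containing HEPES buffer, pH 7.45, DTT, CHAPS, BSA; also added: Eu donor and XL665 acceptor anti-tag antibodies; dosing: 5 µM single dose; timing: compound-protein-antibody incubation 4 h at 22.5 °C; signal: TR-FRET 671 and 617 nm emission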

SMILES | inhibition
CC(=O)N1CCN(C(=O)c2cc(-c3ccc(C)o3)nc3ccccc23)CC1 | 1.32% (inactive)
Nc1nc(O)c(CC(=O)O)s1 | -10.1% (inactive)
CN(CC(=O)Nc1cccc2c1CCCC2)S(=O)(=O)c1ccc(Cl)cc1 | 1.71% (inactive)
Cc1ccc(C(=O)c2c(NC(=O)c3ccncc3)sc3c2CCCC3)cc1 | -2.83% (inactive)
Cn1cccc1C(=O)NC(=O)COC(=O)Cc1coc2ccc3ccccc3c12 | 60.3% (active)
O=c1cc(CN2CCN(S(=O)(=O)/C=C/c3ccccc3)CC2)c2ccc(O)cc2o1 | 52.2% (active)
COc1ccc(OC)c(CNC(=O)c2cc(=O)[nH]c3ccc(S(=O)(=O)N4CCCC4)cc23)c1 | 0.99% (inactive)
COc1ccc(/C=N/NC(=O)c2ccc(Cl)cc2)cc1COC(C)=O | -6.24% (inactive)
Cn1cc(-c2ccccc2)cc(C#N)c1=O | 7.52% (inactive)
Cc1ccc(S(=O)(=O)c2c[nH]c3ccc(Cl)cc3c2=O)cc1 | 0.6% (inactive)
COc1ccc(NC(=O)CCNC(=O)Cn2ccc3ccccc3c2=O)c(OC)c1 | -5.48% (inactive)
COc1ccc(NC(=O)Cn2ncn3c(cc4ccccc43)c2=O)c(OC)c1OC | 50.6% (active)
CCOC(=O)C1=C(C)NC(C)=C(C(=O)OCC)C1C1=COCCO1 | -7.86% (inactive)
O=C(O)Cc1sc(-c2ccccc2)nc1-c1cccs1 | 5.73% (inactive)
COc1ccc(/C=N/N=C/c2c[nH]c(=O)c(C#N)c2Nc2ccccc2)cc1 | 9.36% (inactive)
O=C(CSc1nnc(-c2ccc([N+](=O)[O-])cc2)o1)Nc1ccccn1 | -13.9% (inactive)
NC(=O)CCN1CCN(S(=O)(=O)/C=C/c2ccccc2)CC1 | 0.92% (inactive)
C=CCC1(C#N)C(=S)NC(C)=C(C(=O)OCC)C1c1ccccc1 (configuration not stated) | -0.47% (inactive)
Cc1ccc(NC(=O)CN(C)C(=O)COC(=O)C(C)(C)Oc2ccc(Cl)cc2)cc1 | 2.08% (inactive)
O=C(N/N=C/C=C/c1ccco1)c1cccs1 | 11.6% (inactive)
Cc1ccc(/C=N/NC(=O)COc2ccccc2-c2ccccc2)cc1 | -1.07% (inactive)
CCOC(=O)N1CCN(Cc2nc3ccc([N+](=O)[O-])cc3c(=O)n2-c2cccc(OC)c2)CC1 | 0.84% (inactive)
COc1ccc(S(=O)(=O)N2CCOC23CCN(S(=O)(=O)c2ccc([N+](=O)[O-])cc2)CC3)cc1 | 7.35% (inactive)
CC(C)c1ccc(C2C(C(=O)c3ccco3)=C(O)C(=O)N2CC2CCCO2)cc1 (configuration not stated) | -4.24% (inactive)
Cc1ccc(NC(=O)c2c(NC(=O)CCC(=O)O)sc3c2CCCCC3)cc1 | 47.6% (active)

SMILES | inhibition
CCOC(=O)Cn1c(=O)oc2cc(S(=O)(=O)N(C)Cc3ccco3)ccc21 | -1.55% (inactive)
O=C(NCCN1CCN(C(=O)c2cccc([N+](=O)[O-])c2)CC1)C(=O)NCc1ccc(Cl)cc1 | -0.22% (inactive)
CC1(c2nnc(-c3ccncc3)o2)CC(c2cccnc2)=NO1 (configuration not stated) | 1.13% (inactive)
Cc1ccc(S(=O)(=O)NCCC(=O)OCC(=O)N(C)c2ccccc2)cc1 | -0.65% (inactive)
CCN1C(=NCCc2cccnc2)N[C@@H](c2ccccc2)[C@H](C(=O)OC)[C@H]1C | 8.18% (inactive)
COCCNC(=O)Nc1ccc2nc(-c3ccco3)c(-c3ccco3)nc2c1 | 83.7% (active)
CCc1ccc(NC(=O)CN2C(=O)CSC2=O)cc1 | -2.17% (inactive)
CCC(=O)Nc1c(C)n[nH]c1C | 1.83% (inactive)
COc1ccccc1N1CCN(CC(=O)NC(=O)NCc2ccco2)CC1 | -7.99% (inactive)
CC(=O)c1c(Nc2ccccc2)sc(C(=O)c2ccccc2)c1C | -11.1% (inactive)
Cc1cc2c(cc1C)N(C(=O)CN1C(=O)c3ccccc3C1=O)C(C)(C)c1ssc(=S)c1-2 | 20.8% (inactive)
Fc1cccc(Cl)c1CSc1ccc(-c2ccco2)nn1 | 19.9% (inactive)
COc1ccc2oc(=O)c(C(=O)NCc3ccccn3)cc2c1 | -1.18% (inactive)
CN1C/C(=C/c2cccs2)C(=O)/C(=C\c2cccs2)C1 | 6.47% (inactive)
C[C@@H]1CC[C@@]2(OC1)O[C@H]1C[C@H]3[C@@H]4CC=C5C[C@@H](O)[C@H](O)C[C@]5(C)C4CC[C@]3(C)[C@H]1[C@@H]2C (some centres not stated) | -14.2% (inactive)
COc1ccc(/C=N/NC(=O)c2cc(-c3cccc(C)c3)nc3ccccc23)cc1O | 4.37% (inactive)
Cc1cccc(NC(=O)CN2CCCN(S(=O)(=O)c3ccc(Br)s3)CC2)c1 | 3.89% (inactive)
CCOC(=O)CSc1nc2ccc(C)cc2n2cnnc12 | -1.27% (inactive)
CCCCCCCCCCCCCCCC(=O)OC/C=C(C)/C=C/C=C(C)/C=C/C1=C(C)CCCC1(C)C | 2.75% (inactive)
Cc1cccc(C2=N/C(=C/c3cccs3)C(=O)O2)c1 | 2.89% (inactive)
CCOc1ccc2c(c1)C(c1ccc(C)cc1)=NNC(c1ccc(C)cc1)=N2 | 6.95% (inactive)
O=C(Cc1ccc(S(=O)(=O)N2CCOCC2)s1)NCCC(c1ccccc1)c1ccccc1 | 44.1% (inactive)
Cc1ccc(NS(=O)(=O)c2c(C)[nH]c(=O)[nH]c2=O)cc1C | -1.79% (inactive)
COc1ccc(OC)c(NC(=O)Cc2cccs2)c1 | 14.6% (inactive)
Cc1ccc(CSCC2Nc3ccc(C(=O)N4CCN(c5ccc(F)cc5)CC4)cc3NC2=O)cc1 (configuration not stated) | 67% (active)

SMILES | inhibition
O=C(Nc1ccccc1C(=O)N1CCCCC1)c1ccco1 | -1.76% (inactive)
Cc1nn2c(c1-c1ccccc1)N=C(c1ccco1)CC2c1ccccc1 (configuration not stated) | 54.2% (active)
O=C(O)CSc1nccn1-c1cccc(Cl)c1 | -3.31% (inactive)
Cc1ccccc1NC(=O)CN1C(=O)N/C(=C\c2cccn2-c2cccc(C(=O)O)c2)C1=O | -4.12% (inactive)
O=C(C1CCCN(S(=O)(=O)c2ccccc2)C1)N1CCN(c2ccc(F)cc2)CC1 (configuration not stated) | -13.8% (inactive)
COc1cc(-c2cc(C(=O)OCC(=O)Nc3ccc4c(c3)OCO4)c3ccccc3n2)cc(OC)c1OC | 46.1% (active)
CN(CCC(=O)Nc1cc(S(=O)(=O)N(C)C)ccc1Cl)CC(=O)Nc1ccc(F)cc1 | -16.6% (inactive)
COc1ccc(NC(=O)c2cc(-c3cc(OC)c(OC)c(OC)c3)nc3ccccc23)c(OC)c1 | -2.9% (inactive)
CCOc1ccccc1NC(=O)Cc1cccs1 | 55.5% (active)
COc1cccc(OCc2cc(/C=N/NC(=O)c3nc(Cl)c(Cl)c(N)c3Cl)ccc2OC)c1 | 58.9% (active)
Cc1nn(CC(=O)N/N=C/c2ccc(F)cc2)c(C)c1[N+](=O)[O-] | -5.44% (inactive)
Cc1ccc(C)c(NS(=O)(=O)c2c(C)[nH]c(C)c2C(=O)N2CCCCC2)c1 | -13.2% (inactive)
COc1ccc(/C=C/C(=O)NC(=S)N2CCCC(C(N)=O)C2)cc1 (configuration not stated) | -10.7% (inactive)
O=C(CN1CCN(S(=O)(=O)/C=C/c2ccccc2)CC1)NC(=O)NCc1ccco1 | 47.9% (active)
c1ccc(CSc2nnc(-c3ccco3)c(-c3ccco3)n2)cc1 | 63.8% (active)
O=C(Nc1ccc(-n2ccnc2P(=O)(O)c2ccccc2)cc1)c1ccccc1Br | 3.36% (inactive)
CCn1cc(/C=C(\NC(=O)c2cc(OC)c(OC)c(OC)c2)C(=O)N2CCN(C)CC2)c2ccccc21 | -12.2% (inactive)
C=CCOC(=O)C1=C(C)OC(N)=C(C#N)C1c1ccc(F)cc1 (configuration not stated) | -4.37% (inactive)
CCn1cc(C(=O)N2CC(C)CC(C)C2)c(=O)c2cc(S(=O)(=O)N3CCCC3)ccc21 (configuration not stated) | -3.07% (inactive)
COc1ccc(S(=O)(=O)N2CCN(c3ncnc4c(-c5ccccc5)nsc34)CC2)cc1 | 5.78% (inactive)
CCC(c1nnnn1Cc1ccco1)N(Cc1cc2cc(OC)ccc2[nH]c1=O)C1CCCCC1 (configuration not stated) | 53.5% (active)
CC(=O)c1ccc(S(=O)(=O)NC2CC(=O)N(c3ccc4c(c3)OCCO4)C2)cc1 (configuration not stated) | 0.9% (inactive)
O=C1COc2ccc(NC(=O)N3CCN(c4ccc(F)cc4)CC3)cc2N1 | -3.43% (inactive)
COc1ccc(N2CCN(C(=O)CSc3nc4cc(OC)c(OC)cc4cc3C#N)CC2)cc1 | 53.1% (active)
COc1cccc(NC(=O)c2ccccc2N(Cc2ccccc2)S(C)(=O)=O)c1 | 1.86% (inactive)

SMILES | inhibition
CC1=C(/C=C/C(C)=C/C=C/C(C)=C/C=C/C=C(C)/C=C/C=C(C)/C=C/C2=C(C)CCCC2(C)C)C(C)(C)CCC1 | 69.5% (active)
CN(c1ccccc1)c1ccc(/C=c2\s/c(=C(/C#N)C(=O)C(C)(C)C)n(Cc3ccco3)c2=O)cc1 | 63.2% (active)
COc1cc(OC)c(C(=S)N2CCCC2)cc1OC | 4.43% (inactive)
CC(C)(C)n1nnnc1C(c1ccccc1F)N1CCN(C(=O)c2ccco2)CC1 (configuration not stated) | -2.83% (inactive)
COc1ccc(S(=O)(=O)N2CCOC2CNC(=O)C(=O)NCc2ccc(F)cc2)cc1 (configuration not stated) | -0.93% (inactive)
O=C(CCc1ccccc1)Nc1ccc(NC(=O)C2CC2)nc1 | 3.25% (inactive)
O=[N+]([O-])C(=c1ccc2c(c1)N1C3=C(CCCC3)CC3CCCCC31N=2)[N+](=O)[O-] (configuration not stated) | 62.9% (active)
O=c1[nH]c(SCc2ccccc2)nnc1-c1ccccc1 | 4.19% (inactive)
COc1ccc(/C=C/C2=CC(C)(C)NC(=S)N2)c(OC)c1 | 3.61% (inactive)
CCOC(=O)/C=c1\s/c(=C\c2ccc(C#N)cc2)c(=O)n1CC(=O)Nc1cccc(C)c1C | 11.6% (inactive)
Cc1ccc(C(=O)N/C(=C\c2cn(S(=O)(=O)N(C)C)c3ccccc23)C(=O)N2CCCC2)cc1 | 15.1% (inactive)
O=C(CCCN1C(=O)/C(=C/c2ccccc2)SC1=S)Nc1ccc(O)cc1 | 0.73% (inactive)
O=C(CN1CCN(S(=O)(=O)/C=C/c2ccccc2)CC1)Nc1ccc(N2CCOCC2)cc1 | 2.85% (inactive)
Cc1ccc(C(=O)O)cc1-c1ccc(/C=C2\SC(=O)N(CC(=O)Nc3ccc4c(c3)OCO4)C2=O)o1 | 4.8% (inactive)
CCOc1cc(NC(=S)NCCCOC)c(OCC)cc1NC(=O)c1ccco1 | -1.9% (inactive)
CCCCC1=CC2=CC(=O)C(C)(OC(=O)CC)C(=O)C2=CN1CCCOC(C)C (configuration not stated) | 2.27% (inactive)
O=C(N/N=C/c1ccc(O)cc1)/C(=C/c1ccc([N+](=O)[O-])cc1)NC(=O)c1ccccc1 | 10.4% (inactive)
CN(C)/C(CN1CCCCC1)=C1\N=C(c2ccccc2)OC1=O | -2.51% (inactive)
CSC1=N/C(=C\C=C\c2cccs2)C(=O)S1 | 60.2% (active)
O=C(COc1ccc([N+](=O)[O-])cc1)Nc1ccc(N2CCCC2)cc1 | 9.26% (inactive)
CSc1nc(-c2ccco2)nn1C(=O)CCc1ccccc1 | -2.5% (inactive)
C/C(=N\NC(=O)c1ccc(CSc2nc(C)cc(C)n2)cc1)C1CCCCC1 | 7.33% (inactive)
